Reference: article PMC6249066 (Journal of medicinal chemistry, 2018)

Tests used:
SEM cells [1] = test: CFU assay; assay type: cell-based; conditions: 48 h exposure, colonies counted after 14 days
Method in brief: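 SEM cells pretreated with test compound or control in liquid medium, then seeded in semisolid methylcellulose-based medium that also contains the compound or control. Colonies counted after 14 days.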

human HDAC2 = human HDAC2 (Homo sapiens, UniProt Q92769); test: HDAC IC50 profiling, fluorescence-based assay; assay type: biochemical; conditions: result in words
human HDAC2, sequence (Q92769 whole entry): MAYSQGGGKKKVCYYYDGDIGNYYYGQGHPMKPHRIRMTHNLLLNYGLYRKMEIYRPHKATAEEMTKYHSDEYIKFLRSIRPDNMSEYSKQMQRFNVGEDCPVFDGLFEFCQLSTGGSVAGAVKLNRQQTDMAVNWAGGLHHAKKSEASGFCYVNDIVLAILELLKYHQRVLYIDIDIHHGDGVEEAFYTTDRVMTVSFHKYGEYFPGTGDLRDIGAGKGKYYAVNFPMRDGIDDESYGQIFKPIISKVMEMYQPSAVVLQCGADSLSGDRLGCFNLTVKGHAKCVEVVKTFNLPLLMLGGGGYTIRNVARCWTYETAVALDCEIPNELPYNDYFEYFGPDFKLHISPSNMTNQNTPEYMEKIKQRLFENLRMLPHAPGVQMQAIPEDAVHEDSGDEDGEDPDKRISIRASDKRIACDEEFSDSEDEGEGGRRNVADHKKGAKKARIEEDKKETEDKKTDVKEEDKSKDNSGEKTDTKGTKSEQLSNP

SEM cells [2] = test: Cell cycle analysis; assay type: cell-based; conditions: 48 h, dose dependent
Method in brief: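 SEM cells (RPMI1640, 10% FCS, 37°C, 5% CO2) exposed to test compound for 48 h, then permeabilised. DNA stained with propidium iodide and cell cycle distribution read by FACS.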

[3] = tested on: acetyl-α-tubulin, acetyl-Histone H3, PARP in HL-60, SEM and SUP-B15r cells; test: Western blotting of cell lysates; assay type: cell-based; conditions: 24 h
Method in brief: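 HL-60 and SEM cells (RPMI1640, 10% FCS, 37°C, 5% CO2) and TKI-resistant SUP-B15r cells (McCoy's 5A, 20% FCS) exposed to test compound or reference HDAC/proteasome inhibitors for 24 h. Lysates immunoblotted for acetyl-α-tubulin, acetyl-histone H3, PARP and GAPDH.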

[4] = tested on: caspase-like proteasome activity; test: Cell-based Proteasome-Glo caspase-like assay
Method in brief: (§1)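 Cell-based Proteasome-Glo kits: a luminogenic peptide substrate is cleaved by the proteasome to aminoluciferin, which Ultra-Glo luciferase consumes to give luminescence proportional to the corresponding protease activity. Luminescence read on a plate reader.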

[5] = tested on: aggresome accumulation in SEM cells; test: Aggresome detection assay; assay type: cell-based; conditions: 18 h, at inhibitory concentration
Method in brief: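 SEM cells (RPMI1640, 10% FCS, 37°C, 5% CO2) exposed to test compound 18 h, then stained for aggresomes and DNA with a Proteostat aggresome detection kit. Imaged by fluorescence microscopy (63X objective), or analysed by FACS, where the aggresome propensity factor is derived from relative mean fluorescence intensity.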

[6] = tested on: primary BCP-ALL cells derived from four therapy-refractory patients; assay type: cell-based; conditions: Homo sapiens, read-out: IC50 values, range over four patients
human HDAC3 = human HDAC3 (Homo sapiens, UniProt O15379); test: HDAC IC50 profiling, fluorescence-based assay; assay type: biochemical; conditions: result in words
human HDAC3, sequence (O15379 whole entry): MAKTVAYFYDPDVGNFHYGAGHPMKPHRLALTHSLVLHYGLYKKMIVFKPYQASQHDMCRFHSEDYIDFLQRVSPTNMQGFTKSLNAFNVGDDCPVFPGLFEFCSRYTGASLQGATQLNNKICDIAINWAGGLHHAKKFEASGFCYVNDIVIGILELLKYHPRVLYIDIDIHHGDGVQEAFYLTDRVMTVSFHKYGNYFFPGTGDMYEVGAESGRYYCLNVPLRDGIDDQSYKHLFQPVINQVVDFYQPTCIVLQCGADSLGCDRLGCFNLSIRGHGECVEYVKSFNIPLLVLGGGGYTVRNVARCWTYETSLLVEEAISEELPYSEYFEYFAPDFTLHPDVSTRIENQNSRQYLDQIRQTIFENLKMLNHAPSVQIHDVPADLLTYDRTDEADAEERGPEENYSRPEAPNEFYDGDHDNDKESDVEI
human HDAC3, sequence (Q9Y618 395-489 partner limits assumed): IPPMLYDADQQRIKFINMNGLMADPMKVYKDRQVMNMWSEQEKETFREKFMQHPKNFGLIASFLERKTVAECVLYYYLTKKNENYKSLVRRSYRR

human HDAC1 = human HDAC1 (Homo sapiens, UniProt Q13547); test: HDAC IC50 profiling, fluorescence-based assay; assay type: biochemical; conditions: result in words
human HDAC1, sequence (Q13547 whole entry): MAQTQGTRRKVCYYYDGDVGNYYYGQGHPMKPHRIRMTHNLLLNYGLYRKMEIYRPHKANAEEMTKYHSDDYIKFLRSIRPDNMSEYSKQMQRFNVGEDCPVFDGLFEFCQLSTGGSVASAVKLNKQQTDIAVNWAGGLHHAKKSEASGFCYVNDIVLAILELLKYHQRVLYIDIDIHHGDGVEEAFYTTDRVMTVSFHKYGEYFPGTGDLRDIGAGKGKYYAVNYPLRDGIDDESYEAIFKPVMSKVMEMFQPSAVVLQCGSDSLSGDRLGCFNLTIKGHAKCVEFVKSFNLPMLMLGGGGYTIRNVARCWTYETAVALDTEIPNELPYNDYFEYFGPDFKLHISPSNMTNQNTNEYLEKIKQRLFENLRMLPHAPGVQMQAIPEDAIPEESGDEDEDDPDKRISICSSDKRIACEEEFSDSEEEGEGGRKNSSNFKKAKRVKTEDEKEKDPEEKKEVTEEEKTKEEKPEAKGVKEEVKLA

[7] = Cell viability in PBMCs from healthy individuals; assay type: cell-based; conditions: human
[8] = tested on: trypsin-like proteasome activity; test: Cell-based Proteasome-Glo trypsin-like assay
Method in brief: as §1

SEM cells [9] = test: Proliferation assay; assay type: cell-based; conditions: at IC50 or 2x IC50 concentrations
Method in brief: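 SEM cells (RPMI1640, 10% FCS, 37°C, 5% CO2) treated with test compound. Viable cells counted every 24 h by trypan blue exclusion on an automated cell counter.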

[10] = tested on: peripheral blood derived mononuclear cells (PBMCs); test: Cell viability in PBMCs from healthy individuals; assay type: cell-based; conditions: PBMCs from healthy individuals
[11] = tested on: patients with relapsed or refractory multiple myeloma; conditions: cited from earlier work

| activity against HDAC2 (human HDAC2) | IC50 [6] | activity against HDAC3 (human HDAC3) | activity against HDAC1 (human HDAC1) | Structure (SMILES) | colony forming capacity (SEM cells [1]) | cell cycle effect (SEM cells [2]) | expression of cleaved PARP (marker of apoptosis) [3] | expression of acetyl-α tubulin and acetyl-histone H3 ([3]; compared to bortezomib) | inhibition of caspase-like proteasome activity [4] | aggresome accumulation [5] | IC50 at 72 h [7] | inhibition of trypsin-like proteasome activity [8] | proliferation of SEM cells (SEM cells [9]) | IC50 against PBMCs, concentration range in words [10] | response rate ([11]; ricolinostat in combination with bortezomib and dexamethasone) | toxicity and clinical responses as single agent ([11]; single agent) |
| --- | --- | --- | --- | --- | --- | --- | --- | --- | --- | --- | --- | --- | --- | --- | --- | --- |
| low activity | 1.51 to 5.23 µM | low activity | low activity | C[C@H](NC(=O)[C@H](CC(=O)NCC(C)(C)C)NC(=O)c1ccc(C(=O)NO)cc1)C(=O)NCc1ccccc1 [RTS-V5, N^1-((S)-1-(((S)-1-(Benzylamino)-1-oxopropan-2-yl)amino)-4-(neopentylamino)-1,4-dioxobutan-2-yl)-N^4-hydroxyterephthalamide] | significantly reduced | arrested in S phase | upregulated | enhanced the expression | unable to inhibit | significantly blocked | > 25 µM | unable to inhibit | significantly inhibited | – | – | – |
| – | – | – | – | O=C(CCCCCCNC(=O)c1cnc(N(c2ccccc2)c2ccccc2)nc1)NO [Ricolinostat] | – | – | – | – | – | – | – | – | – | single-digit micromolar | 37% | neither significant toxicity nor clinical responses |
| – | – | – | – | CC(C)C[C@H](NC(=O)[C@H](Cc1ccccc1)NC(=O)c1cnccn1)B(O)O [bortezomib] | – | – | – | – | – | – | – | – | – | submicromolar | – | – |
